Assay results from paper PMC7660780 (Journal of the American Heart Association: Cardiovascular …, 2020).
In brackets after ≈: the same amount, converted by molar mass. Several values for one entry are separate records, joined by “and”; a condition that tells them apart may be missing. Equal entries are not always repeated. Entries after “also recorded” stand apart in the source; their conditions may differ.

Assays:
Format in all cases: in vivo, human
[1] = tested on: ADP‐induced platelet aggregation (20 μmol/L)
Outline: (§1)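 Each participant got a single SC deltoid dose. Blood was drawn at baseline and at set times to 24 h into PPACK (100 μmol/L final). PRP was spun at 600 g or 300 g for 5 min at RT, and PPP at 2000 g for 9 min. High PRP counts were lowered with PPP. Turbidometric aggregation used 20 μmol/L ADP. IPA is the % fall in primary slope (≥15 s, 0.5 s sampling) versus the baseline sample, reported as mean±SD.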

[2] = tested on: ADP‐induced platelet aggregation (20 μmol/L); test: Ex vivo inhibition of ADP-induced platelet aggregation; details: for IPA Mean (SD): 15 min post-dose; for IPA of the 1 participant who did not achieve the BED: 0.075 mg/kg SC dose escalation
[3] = Safety measures in healthy volunteers; details: HVs
Outline: (§2)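 The trial was double-blind, placebo-controlled and dose-escalating. In each cohort, 2 sentinels were dosed, then 5 more were randomized 4:1 to drug or placebo. Each received a single weight-based SC deltoid injection of 0.18–0.52 mL, followed by 15 min gentle pressure. Injection site checks, platelet counts, laboratory tests and clinical assessments ran at set times through 24 h and at 7 days. Adverse events were graded by CTCAE.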

[4] = tested on: ADP‐induced platelet aggregation (20 μmol/L); test: Ex vivo inhibition of ADP-induced platelet aggregation; details: healthy volunteers
Outline: as §1

[5] = tested on: ADP‐induced platelet aggregation (20 μmol/L); test: Population pharmacodynamic model; details: for IC50: value ± spread as printed in pharmacokinetic data section
[6] = Population pharmacokinetic model
[7] = Safety and tolerability, summary statements over the whole study
Outline: as §2

[8] = Safety measures in patients with stable CAD receiving aspirin; details: stable CAD on aspirin
Outline: as §2

[9] = RUC‐4 whole blood levels by LC-MS/MS; details: dose‐expansion group 0.075 mg/kg SC
[10] = 0.075 mg/kg SC, HVs and patients with stable CAD taking aspirin
[11] = stable CAD on aspirin, 0.075 mg/kg SC, dose escalation
[12] = dose escalation 0.04 mg/kg (n=2)
[13] = dose escalation 0.05 mg/kg (n=6)
[14] = dose escalation 0.075 mg/kg (n=6)
[15] = dose expansion 0.075 mg/kg (n=12)

## NCC(=O)Nc1cncc(-c2nn3c(=O)cc(N4CCNCC4)nc3s2)c1 [RUC‐4]
[1]; [10]
  platelet inhibition (high‐grade): > 80%
  time to onset of high-grade platelet inhibition: < 15 min
  time within which platelet inhibition largely resolved: ≤ 2 h
[1]; subcutaneous administration
  time to peak of blood drug levels and platelet inhibition: ≤ 15 min
[1]; subcutaneous, 20 μmol/L of ADP
  time to onset of high-grade inhibition of platelet aggregation: < 15 min
  time to return of IPA toward baseline: ≤ 2 h
[1]; subcutaneous, 20 μmol/L of ADP, across the study populations
  inhibition of platelet aggregation (high‐grade): > 80%
[2]; dose‐expansion group 0.075 mg/kg SC, 5, 15, 30, and 60 minutes time points
  IPA of the one CAD participant with much higher whole blood levels: 100%
[2]; stable CAD on aspirin, 0.04 mg/kg SC, 0.04 mg/kg
  IPA Mean (SD): 53.6%±17.0%
[2]; stable CAD on aspirin, 0.05 mg/kg SC, 0.05 mg/kg
  IPA Mean (SD): 76.9%±10.6%
[2]; stable CAD on aspirin, 15 minutes
  IPA of the 1 participant who did not achieve the BED: 65.4%
[2]; stable CAD on aspirin, 30 minutes
  IPA of the 1 participant who did not achieve the BED: 86.5%
[2]; [11]
  participants achieving the BED: 5 of 6
  return of IPA toward baseline: ≤ 4 h
[2]; stable CAD on aspirin, 0.075 mg/kg SC, dose expansion, additional participants
  participants achieving the BED: 6 of the 12
[2]; stable CAD on aspirin, 0.075 mg/kg SC, high‐weight group, 15 minutes
  IPA mean±SD: 88.0%±14.4%
[2]; stable CAD on aspirin, 0.075 mg/kg SC, high‐weight group, 30 minutes
  IPA mean±SD: 85.4%±21.0
[2]; stable CAD on aspirin, 0.075 mg/kg SC, low‐weight group, 15 minutes
  IPA mean±SD: 63.2%±21.4%
[2]; stable CAD on aspirin, 0.075 mg/kg SC, low‐weight group, 30 minutes
  IPA mean±SD: 67.8%±14.7%
[3]; 0.05 mg/kg (n=6)
  No. of TESAEs: 0
  Patients reporting a TEAE of bruising at the injection site: 0 (0.0) n (%)
  Patients reporting a non‐AE bruising at the injection site event: 2 (33.3) n (%)
  Patients reporting at least 1 bleeding AE: 0 (0.0) n (%)
  Patients reporting at least 1 injection site reaction adverse event: 0 (0.0) n (%)
  Patients reporting at least 1 related TEAE with CTCAE grade ≥3: 0 (0.0) n (%)
  non‐AE bruising at the injection site, Grade 1: 2 (33.3) n (%)
  non‐AE bruising at the injection site, Grade 2: 0 (0.0) n (%)
[3]; 0.075 mg/kg (n=6)
  No. of TESAEs: 0
  Patients reporting a TEAE of bruising at the injection site: 0 (0.0) n (%)
  Patients reporting a non‐AE bruising at the injection site event: 0 (0.0) n (%)
  Patients reporting at least 1 bleeding AE: 0 (0.0) n (%)
  Patients reporting at least 1 injection site reaction adverse event: 0 (0.0) n (%)
  Patients reporting at least 1 related TEAE with CTCAE grade ≥3: 0 (0.0) n (%)
  non‐AE bruising at the injection site, Grade 1: 0 (0.0) n (%)
  non‐AE bruising at the injection site, Grade 2: 0 (0.0) n (%)
[4]; 0.05 mg/kg SC (n=6), 15 minutes
  IPA mean±SD: 71.8%±15.0%
[4]; 0.075 mg/kg SC
  return of IPA toward baseline: ≤ 4 h
[4]; 0.075 mg/kg SC (n=6), 15 minutes, 0.075 mg/kg
  IPA mean±SD: 84.7%±16.7% and 84.7%
[4]; 0.075 mg/kg SC, 15 minutes
  IPA median: 88.0%
[4]; 0.075 mg/kg SC, 15 minutes, 0.075 mg/kg
  IPA of the individual participants not achieving the BED: 76.5% and 55.8%
[4]; 0.075 mg/kg SC, 30 minutes postdose, 0.075 mg/kg
  IPA of the individual participants not achieving the BED: 68.6% and 73.1%
[5]; cohort with aspirin
  IC50, geometric mean: 33.8 ng/mL (≈ 0.0875 µM)
[5]; cohort without aspirin
  IC50, geometric mean: 34.2 ng/mL (≈ 0.0885 µM)
[5]; sigmoidal Emax model
  gamma (coefficient): 1.31
[5]; with aspirin
  IC50: 34.7 ± 7.9 ng/mL (≈ 0.0898 µM)
[5]; without aspirin
  IC50: 34.8 ± 6.7 ng/mL (≈ 0.0901 µM)
[6]; SC, All Subjects
  Vp/F (apparent peripheral volume of distribution), geometric mean: 221 L
[6]; pharmacokinetic and pharmacodynamic models, covariate aspirin
  effect of aspirin on RUC‐4 pharmacokinetics or pharmacodynamics: did not significantly affect
[7]
  adverse events leading to study drug discontinuation: none leading to study drug discontinuation
  drug‐related changes in laboratory values: no drug‐related changes in laboratory values
  injection site reactions (including bruising), severity: mild
  platelet counts during the course of treatment: stable
  transient reduction in platelet count, single participant: 120 000 /μL
[7]; SC 0.04-0.075 mg/kg
  serious adverse events: no serious adverse events; also recorded: No SAEs were observed
[7]; limited to the injection site
  bleeding events, number of patients: 3 patients
[7]; modified Bleeding Academic Research Consortium type 1
  severity of bleeding events: mild
[8]; [12]
  No. of TESAEs: 0
  Patients reporting a TEAE of bruising at the injection site: 0 (0.0) n (%)
  Patients reporting a non‐AE bruising at the injection site event: 0 (0.0) n (%)
  Patients reporting at least 1 bleeding AE: 0 (0.0) n (%)
  Patients reporting at least 1 injection site reaction AE: 0 (0.0) n (%)
  Patients reporting at least 1 related TEAE with CTCAE grade ≥3: 0 (0.0) n (%)
  non‐AE bruising at the injection site, Grade 1: 0 (0.0) n (%)
  non‐AE bruising at the injection site, Grade 2: 0 (0.0) n (%)
[8]; [13]
  No. of TESAEs: 0
  Patients reporting a TEAE of bruising at the injection site: 0 (0.0) n (%)
  Patients reporting a non‐AE bruising at the injection site event: 2 (33.3) n (%)
  Patients reporting at least 1 bleeding AE: 0 (0.0) n (%)
  Patients reporting at least 1 injection site reaction AE: 0 (0.0) n (%)
  Patients reporting at least 1 related TEAE with CTCAE grade ≥3: 0 (0.0) n (%)
  non‐AE bruising at the injection site, Grade 1: 2 (33.3) n (%)
  non‐AE bruising at the injection site, Grade 2: 0 (0.0) n (%)
[8]; [14]
  No. of TESAEs: 0
  Patients reporting a TEAE of bruising at the injection site: 0 (0.0) n (%)
  Patients reporting a non‐AE bruising at the injection site event: 4 (66.7) n (%)
  Patients reporting at least 1 bleeding AE: 0 (0.0) n (%)
  Patients reporting at least 1 injection site reaction AE: 0 (0.0) n (%)
  Patients reporting at least 1 related TEAE with CTCAE grade ≥3: 0 (0.0) n (%)
  non‐AE bruising at the injection site, Grade 1: 4 (66.7) n (%)
  non‐AE bruising at the injection site, Grade 2: 0 (0.0) n (%)
[8]; [15]
  No. of TESAEs: 0
  Patients reporting a TEAE of bruising at the injection site: 0 (0.0) n (%)
  Patients reporting a non‐AE bruising at the injection site event: 5 (41.7) n (%)
  Patients reporting at least 1 bleeding AE: 0 (0.0) n (%)
  Patients reporting at least 1 injection site reaction AE: 0 (0.0) n (%)
  Patients reporting at least 1 related TEAE with CTCAE grade ≥3: 0 (0.0) n (%)
  non‐AE bruising at the injection site, Grade 1: 5 (41.7) n (%)
  non‐AE bruising at the injection site, Grade 2: 0 (0.0) n (%)
[8]; total RUC‐4 0.075 mg/kg (n=18)
  No. of TESAEs: 0
  Patients reporting a TEAE of bruising at the injection site: 0 (0.0) n (%)
  Patients reporting a non‐AE bruising at the injection site event: 9 (50.0) n (%)
  Patients reporting at least 1 bleeding AE: 0 (0.0) n (%)
  Patients reporting at least 1 injection site reaction AE: 0 (0.0) n (%)
  Patients reporting at least 1 related TEAE with CTCAE grade ≥3: 0 (0.0) n (%)
  non‐AE bruising at the injection site, Grade 1: 9 (50.0) n (%)
  non‐AE bruising at the injection site, Grade 2: 0 (0.0) n (%)
[9]; 5 minutes
  whole blood level of RUC‐4, group mean excluding the outlying participant: 26.8 ± 26.5 ng/mL
  whole blood level of RUC‐4, one CAD participant with much higher levels: 384 ng/mL
[9]; 15 minutes
  whole blood level of RUC‐4, group mean excluding the outlying participant: 74.3 ± 38.6 ng/mL
  whole blood level of RUC‐4, one CAD participant with much higher levels: > 500 ng/mL
[9]; 30 minutes
  whole blood level of RUC‐4, group mean excluding the outlying participant: 71.3 ± 30.5 ng/mL
  whole blood level of RUC‐4, one CAD participant with much higher levels: 307 ng/mL
[9]; 60 minutes
  whole blood level of RUC‐4, group mean excluding the outlying participant: 40.3 ± 7.3 ng/mL
  whole blood level of RUC‐4, one CAD participant with much higher levels: 131 ng/mL
